This is a sample that favours compounds with a hit; in the whole collection about 1.8% have one here.
HDAC3 inhib – inhibitors of human histone deacetylase 3. 320,000 compounds, 0.15% hits. recombinant HDAC3, fluorogenic peptide/trypsin coupled, fluorescence. O15379. inhibition, % at 8.3 µM; in the data active = inhibition above about 26%, passing the limit was not always enough
Bfl-1 A1 inh – inhibitors of the anti-apoptotic protein A1, read as caspase activation; MEF A1-2A-BIM cells, Caspase-Glo 3/7 luminescence, 3 h; percent of clofoctol response, vehicle zero; caspase activation, % (no concentration beside the values); 330,000 compounds, 0.066% hits; AID 2462;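 active = over half of replicate activation scores above 10%, or exactly half above 10 with the replicate mean above 10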
AI-2 QS mod – modulators of Vibrio harveyi AI-2 quorum sensing system | Vibrio harveyi JMH597 AI-2 luminescence/OD600 ratio, 9 h; active compounds read low; strain lacks LuxN and CqsS sensors; 0 = neutral-control median | activity change, % at 7.5 µM | 300,000 compounds, 0.4% hits | AID 2094; in the data active = activity change below about -75%, passing the limit was not always enough;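 note: luminescence divided by OD600 gain over 9 h not by final OD600 alone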
HKDC1 inhibitor – inhibitors of human hexokinase HKDC1; inhibition, % at 20 µM; 340,000 compounds, 0.16% hits; recombinant HKDC1, G6PDH/diaphorase resazurin coupled fluorescence;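 active = inhibition above about 35% when tested at 20 µM, limit read from the data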;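 note: plate controls were DMSO wells with enzyme for no effect and DMSO wells lacking enzyme for full effect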
Target sequence (Q2TB90 whole entry, looked up): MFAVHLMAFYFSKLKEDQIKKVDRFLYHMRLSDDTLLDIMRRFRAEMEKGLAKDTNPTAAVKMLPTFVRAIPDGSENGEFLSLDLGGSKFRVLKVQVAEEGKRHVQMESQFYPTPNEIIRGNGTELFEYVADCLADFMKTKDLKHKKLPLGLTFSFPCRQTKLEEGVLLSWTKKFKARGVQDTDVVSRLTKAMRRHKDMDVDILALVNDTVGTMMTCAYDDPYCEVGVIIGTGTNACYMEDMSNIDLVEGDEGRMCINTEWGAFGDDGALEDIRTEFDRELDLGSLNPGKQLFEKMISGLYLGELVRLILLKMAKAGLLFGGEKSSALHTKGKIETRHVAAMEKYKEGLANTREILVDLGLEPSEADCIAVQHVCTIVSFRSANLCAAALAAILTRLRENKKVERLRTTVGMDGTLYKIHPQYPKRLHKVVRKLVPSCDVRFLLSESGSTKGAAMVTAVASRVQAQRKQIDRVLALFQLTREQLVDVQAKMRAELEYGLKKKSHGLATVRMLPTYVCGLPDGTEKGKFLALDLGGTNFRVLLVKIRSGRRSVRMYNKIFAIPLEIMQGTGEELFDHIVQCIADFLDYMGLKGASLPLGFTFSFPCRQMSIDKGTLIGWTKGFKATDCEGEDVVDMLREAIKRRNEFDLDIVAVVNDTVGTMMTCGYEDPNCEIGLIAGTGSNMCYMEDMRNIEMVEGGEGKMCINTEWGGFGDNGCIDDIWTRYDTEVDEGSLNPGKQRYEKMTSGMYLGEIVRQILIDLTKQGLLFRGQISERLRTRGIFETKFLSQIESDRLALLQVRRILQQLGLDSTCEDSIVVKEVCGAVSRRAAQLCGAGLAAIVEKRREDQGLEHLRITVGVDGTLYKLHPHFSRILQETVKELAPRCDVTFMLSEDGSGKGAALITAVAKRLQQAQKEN
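Test system: recombinant HKDC1 (HK5) hexokinase enzyme, produced in-house / Doses: 20 µM test compound, 1% DMSO / Timing: 90 min, room temperature / Detection: G6PDH/diaphorase-coupled fluorescence, 1 mM NADP, 100 µM resazurin, 525/613 nm / Control set: DMSO wells with and without enzyme mix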
ATG4B inh – ATG4B (human) cysteine protease inhibition; inhibition, % at 8.33 µM; AID 504462; ATG4B cleavage of LC3-PLA2, NBD-HPC fluorescence, 1 h; Q9Y4P1; 340,000 compounds, 0.51% hits; in the data active = inhibition above about 40%
LANA-H2A inh – blocks KSHV LANA binding to histone H2A/H2B. cell-free LANA-H2A/H2B peptide, fluorescence polarization. inhibition, % (test concentration not listed). Q9QR71. 320,000 compounds, 0.6% hits; in the data active = inhibition mostly above about 10%, no sharp cut-off; inactive = mostly below about 6.7%
ATG4B confirm – confirmation of human ATG4B inhibitors. shares compounds with ATG4B inh. ATG4B protease fluorescent substrate cleavage assay. inhibition, % at 8.33 µM. 320 compounds, 92% hits. AID 504757; in the data active = inhibition above about 39%
PLA2 ctr – PLA2 (human) inhibition in ATG4B counter-screen; shares compounds with ATG4B inh; 1,600 compounds, 66% hits; purified PLA2, NBD-C6-HPC fluorescence, 45 min; inhibition, % at 8.33 µM; in the data active = inhibition above about 50%
Active calls of the source: *; ? = inconclusive; . = not tested or not shown.

SMILES	HDAC3 inhib	Bfl-1 A1 inh	AI-2 QS mod	HKDC1 inhibitor	ATG4B inh	LANA-H2A inh	PLA2 ctr	others
O=c1cc(-c2ccccc2Cl)oc2c(NS(=O)(=O)c3cccs3)ccc(O)c12	10	-1	12	4	57*	4	74*
CCn1nnnc1SCC(=O)N1c2ccccc2NC(=O)CC1C (stereo not given)	-3	1	.	-2	-5	7	.
CCN(CC)S(=O)(=O)c1ccc(NC(=S)Nc2ccc(F)cc2)cc1	1	1	11	1	-6	3	.
O=C(N/N=C1\CC(c2ccccc2)Oc2ccccc21)c1ccc(O)cc1 (stereo not given)	8	1	20	-7	43*	0	55*
O=C(CC1CC2CCC1C2)N1CCN(S(=O)(=O)c2ccccc2[N+](=O)[O-])CC1 (stereo not given)	2	0	.	-8	-8	1	.
O=C(O)COc1ccccc1/C=C1\SC(=S)N(/N=C/c2ccccc2O)C1=O	4	-1	18	22	48*	-2	35	ATG4B confirm=68*
Cn1c(CNC(=O)CCNC(=O)c2cccc(F)c2)cc(=O)n(C)c1=O	3	-1	9	-7	-2	6	.
CC(C)(C)c1ccc(OCc2ccc(C(=O)N/N=C3\CC4CC=CC34)cc2)cc1 (stereo not given)	9	0	9	-2	49*	-4	56*
CC1=CC(=O)Nc2ccccc2S1	.	.	.	1	7	.	.
COc1ccc(CNc2ncnc3c2[nH]c2ccccc23)cc1	3	0	-71	5	47*	-3	71*
CCn1c(SCC(=O)Nc2oc(-c3ccccc3)c(-c3ccccc3)c2C#N)nnc1-c1ccco1	9	0	24	12	61*	-2	68*
CC1(C)CC(=O)c2sc(NC(=O)c3ccccc3)nc2C1	2	-9	14	.	.	2	.
O=C(COC(=O)COc1ccc(Cl)cc1)NCCNC(=O)COC(=O)COc1ccc(Cl)cc1	.	0	24	0	-20	.	.
COC(=O)c1ccc(CSc2nc3c(c(=O)n2-c2ccc(Br)cc2)SCC3)o1	3	0	-2	-6	65*	-1	73*
O=C(Cn1nnc(-c2ccccc2)n1)N/N=C/c1cc([N+](=O)[O-])ccc1O	0	-1	32	-17	13	-6	.
Oc1ccc(C2C(c3ccccc3)=NN=C(c3ccc(Cl)cc3)N2O)c(O)c1 (stereo not given)	3	-1	12	-6	60*	0	76*
CCc1nc(N2CCCCC2)c2oc3ccccc3c2n1	4	0	21	1	53*	-2	61*
CN(C)c1ccc2cc(S(=O)(=O)O)cc(O)c2c1	.	.	.	24	7	.	.
CCc1ccccc1NC(=S)NCCSc1ccc(Cl)cc1	4	1	-5	2	66*	2	80*
Cn1cccc1-c1cc(C(=O)N/N=C/c2cc(Br)ccc2O)[nH]n1	-1	1	?	-25	49*	-8	56*
CC1(NC(=O)Nc2cccc(Br)c2)CCS(=O)(=O)C1 (stereo not given)	0	0	.	-8	-7	-2	.
O=C1c2ccccc2C(=O)N1c1ncc(Cc2ccc(Cl)cc2)s1	2	0	.	0	80*	-1	64*
